Data on 28 compounds can be found in ChEMBL document CHEMBL4138179, “Design, synthesis and cytotoxic activity of N-Modified oleanolic saponins bearing A glucosamine” (Eur J Med Chem, 2018).

Holding throughout (type): functional, cell-based
One test has as its system HL-60. In words: Cytotoxicity against human HL60 cells assessed as cell growth inhibition after 48 hrs by MTT assay. Particulars: HL-60, 48 h. An outline of the steps: (§1)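 Cells from ATCC; HL-60 grown in IMDM, PC-3 in RPMI 1640, HT29 in DMEM, each with 10% FBS and penicillin/streptomycin, 37 °C, 5% CO2. Cells incubated without or with compound at the indicated concentrations and times. Mitochondrial MTT reduction read at 570 nm on a plate reader. IC50 given as mean ± SD of at least three independent experiments.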
A general note: Tetrazolium assays rely on reduction of a dye to a coloured formazan, in cell work by metabolically active cells.

Another test concerns HT-29. In words: Cytotoxicity against human HT-29 cells assessed as cell growth inhibition after 48 hrs by MTT assay. Particulars: HT-29, 48 h. An outline of the steps:
as §1

Another test relates to PC-3. The experiment in a line: Cytotoxicity against human PC3 cells assessed as cell growth inhibition after 48 hrs by MTT assay. Particulars: PC-3, 48 h. An outline of the steps: as §1

As a reminder, the IC50 is the concentration at which inhibition is half-maximal. As for `CCCCCCCCC(=O)N[C@H]1[C@H](O[C@H]2CC[C@]3(C)[C@H]4CC=C5[C@@H]6CC(C)(C)CC[C@]6(C(=O)O)CC[C@@]5(C)[C@]4(C)CC[C@H]3C2(C)C)O[C@H](CO)[C@@H](O)[C@@H]1O`, the IC50 was 1.46 µM in the test on HL-60, 22.8 µM in the test on HT-29 and 14.7 µM with PC-3.

For `CCCCCCCC(=O)N[C@H]1[C@H](O[C@H]2CC[C@]3(C)[C@H]4CC=C5[C@@H]6CC(C)(C)CC[C@]6(C(=O)O)CC[C@@]5(C)[C@]4(C)CC[C@H]3C2(C)C)O[C@H](CO)[C@@H](O)[C@@H]1O`, the IC50 with HL-60 was found to be 1.68 µM; in the test with HT-29 it was 21.9 µM; in the test with PC-3, 19.4 µM.

Consider `O=c1[nH]cc(F)c(=O)[nH]1` [FLUOROURACIL], for which the IC50 was > 30 µM with HL-60, 8.3 µM with HT-29 and > 30 µM with PC-3.

On to `CC[C@]1(O)C[C@H]2CN(CCc3c([nH]c4ccccc34)[C@@](C(=O)OC)(c3cc4c(cc3OC)N(C=O)[C@H]3[C@@](O)(C(=O)OC)[C@H](OC(C)=O)[C@]5(CC)C=CCN6CC[C@]43[C@@H]65)C2)C1` [VINCRISTINE], for which the IC50 in the test with HL-60 was 0.0018 µM; in the test with PC-3 it was > 0.025 µM.

In the case of `CCCCC(=O)N[C@H]1[C@H](O[C@H]2CC[C@]3(C)[C@H]4CC=C5[C@@H]6CC(C)(C)CC[C@]6(C(=O)O)CC[C@@]5(C)[C@]4(C)CC[C@H]3C2(C)C)O[C@H](CO)[C@@H](O)[C@@H]1O`, the IC50 stood at 10.6 µM with HL-60, 21.7 µM in the test with HT-29 and 24 µM in the test on PC-3.

In the case of `CCCCCCCCCCCC(=O)N[C@H]1[C@H](O[C@H]2CC[C@]3(C)[C@H]4CC=C5[C@@H]6CC(C)(C)CC[C@]6(C(=O)O)CC[C@@]5(C)[C@]4(C)CC[C@H]3C2(C)C)O[C@H](CO)[C@@H](O)[C@@H]1O`, the IC50 in the test on HL-60 is 1.57 µM; with HT-29, > 30 µM; in the test on PC-3, 21.4 µM.

For the compound `CCCCCCOC(=O)N[C@H]1[C@H](O[C@H]2CC[C@]3(C)[C@H]4CC=C5[C@@H]6CC(C)(C)CC[C@]6(C(=O)O)CC[C@@]5(C)[C@]4(C)CC[C@H]3C2(C)C)O[C@H](CO)[C@@H](O)[C@@H]1O`, the IC50 amounted to 1.44 µM in the test on HL-60, 21.4 µM with HT-29 and 13.9 µM with PC-3.

As to `CCCCCCCCNC(=O)N[C@H]1[C@H](O[C@H]2CC[C@]3(C)[C@H]4CC=C5[C@@H]6CC(C)(C)CC[C@]6(C(=O)O)CC[C@@]5(C)[C@]4(C)CC[C@H]3C2(C)C)O[C@H](CO)[C@@H](O)[C@@H]1O`, the IC50 in the test with HL-60 is 2.14 µM; with HT-29, > 30 µM; with PC-3 it was > 30 µM.

Take `CC(=O)N[C@H]1[C@H](O[C@H]2CC[C@]3(C)[C@H]4CC=C5[C@@H]6CC(C)(C)CC[C@]6(C(=O)O)CC[C@@]5(C)[C@]4(C)CC[C@H]3C2(C)C)O[C@H](CO)[C@@H](O)[C@@H]1O`: the IC50 in the test on HL-60 is 10.3 µM; in the test on HT-29, > 30 µM; with PC-3, > 30 µM.

Take `CCCCCOC(=O)N[C@H]1[C@H](O[C@H]2CC[C@]3(C)[C@H]4CC=C5[C@@H]6CC(C)(C)CC[C@]6(C(=O)O)CC[C@@]5(C)[C@]4(C)CC[C@H]3C2(C)C)O[C@H](CO)[C@@H](O)[C@@H]1O`: the figures for the IC50 with HL-60, with HT-29 and in the test on PC-3 were 1.46 µM, > 30 µM and > 30 µM, respectively.

As to `CCCCOC(=O)N[C@H]1[C@H](O[C@H]2CC[C@]3(C)[C@H]4CC=C5[C@@H]6CC(C)(C)CC[C@]6(C(=O)O)CC[C@@]5(C)[C@]4(C)CC[C@H]3C2(C)C)O[C@H](CO)[C@@H](O)[C@@H]1O`, the IC50 in the test on HL-60 turned out to be 2.23 µM; in the test with HT-29, 18.1 µM; with PC-3, 15 µM.

As to `CCC(=O)N[C@H]1[C@H](O[C@H]2CC[C@]3(C)[C@H]4CC=C5[C@@H]6CC(C)(C)CC[C@]6(C(=O)O)CC[C@@]5(C)[C@]4(C)CC[C@H]3C2(C)C)O[C@H](CO)[C@@H](O)[C@@H]1O`, the IC50 in the test on HL-60 was 6.83 µM; in the test on HT-29 it was 16.4 µM; in the test with PC-3, 11.9 µM.

For `CCCCCCCCCCCCCCCCCC(=O)N[C@H]1[C@H](O[C@H]2CC[C@]3(C)[C@H]4CC=C5[C@@H]6CC(C)(C)CC[C@]6(C(=O)O)CC[C@@]5(C)[C@]4(C)CC[C@H]3C2(C)C)O[C@H](CO)[C@@H](O)[C@@H]1O`, the IC50 in the test with HL-60, with HT-29 and with PC-3 was > 30 µM each time.

In the case of `CCCCCCCCOC(=O)N[C@H]1[C@H](O[C@H]2CC[C@]3(C)[C@H]4CC=C5[C@@H]6CC(C)(C)CC[C@]6(C(=O)O)CC[C@@]5(C)[C@]4(C)CC[C@H]3C2(C)C)O[C@H](CO)[C@@H](O)[C@@H]1O`, the IC50 in the test with HL-60 worked out at 1.42 µM; with HT-29, 20.3 µM; with PC-3, 15.4 µM.

`CC1(C)CC[C@]2(C(=O)O)CC[C@]3(C)C(=CC[C@@H]4[C@@]5(C)CC[C@H](O[C@@H]6O[C@H](CO)[C@@H](O)[C@H](O)[C@H]6N)C(C)(C)[C@@H]5CC[C@]43C)[C@@H]2C1`: the IC50 in the test with HL-60 was 2.65 µM; with HT-29 it was > 30 µM; in the test on PC-3 it was 25 µM.

For the compound `CCCCCCCCCC(=O)N[C@H]1[C@H](O[C@H]2CC[C@]3(C)[C@H]4CC=C5[C@@H]6CC(C)(C)CC[C@]6(C(=O)O)CC[C@@]5(C)[C@]4(C)CC[C@H]3C2(C)C)O[C@H](CO)[C@@H](O)[C@@H]1O`, the IC50 in the test with HL-60 was 1.4 µM; with HT-29, > 30 µM; in the test on PC-3, > 30 µM.

Regarding `COC(=O)N[C@H]1[C@H](O[C@H]2CC[C@]3(C)[C@H]4CC=C5[C@@H]6CC(C)(C)CC[C@]6(C(=O)O)CC[C@@]5(C)[C@]4(C)CC[C@H]3C2(C)C)O[C@H](CO)[C@@H](O)[C@@H]1O`, the concentration for half-maximal inhibition (IC50) in the test on HL-60 was 11.4 µM; in the test on HT-29, > 30 µM; with PC-3 it was > 30 µM.

Turning to `CCCCCCCCCOC(=O)N[C@H]1[C@H](O[C@H]2CC[C@]3(C)[C@H]4CC=C5[C@@H]6CC(C)(C)CC[C@]6(C(=O)O)CC[C@@]5(C)[C@]4(C)CC[C@H]3C2(C)C)O[C@H](CO)[C@@H](O)[C@@H]1O`, the IC50 worked out at 1.23 µM in the test on HL-60, 22 µM in the test with HT-29 and 16.1 µM with PC-3.

As for `CCCOC(=O)N[C@H]1[C@H](O[C@H]2CC[C@]3(C)[C@H]4CC=C5[C@@H]6CC(C)(C)CC[C@]6(C(=O)O)CC[C@@]5(C)[C@]4(C)CC[C@H]3C2(C)C)O[C@H](CO)[C@@H](O)[C@@H]1O`, the IC50 in the test with HL-60 was 21.5 µM; with HT-29, > 30 µM; with PC-3, > 30 µM.

`CCCC(=O)N[C@H]1[C@H](O[C@H]2CC[C@]3(C)[C@H]4CC=C5[C@@H]6CC(C)(C)CC[C@]6(C(=O)O)CC[C@@]5(C)[C@]4(C)CC[C@H]3C2(C)C)O[C@H](CO)[C@@H](O)[C@@H]1O`: the IC50 was 2.48 µM in the test with HL-60, > 30 µM in the test on HT-29 and > 30 µM in the test on PC-3.

As to `CCCCCCC(=O)N[C@H]1[C@H](O[C@H]2CC[C@]3(C)[C@H]4CC=C5[C@@H]6CC(C)(C)CC[C@]6(C(=O)O)CC[C@@]5(C)[C@]4(C)CC[C@H]3C2(C)C)O[C@H](CO)[C@H](O)[C@@H]1O`, the IC50 with HL-60 was 2.69 µM; in the test on HT-29, > 30 µM; in the test with PC-3, > 30 µM.

Take `CCCCCCCOC(=O)N[C@H]1[C@H](O[C@H]2CC[C@]3(C)[C@H]4CC=C5[C@@H]6CC(C)(C)CC[C@]6(C(=O)O)CC[C@@]5(C)[C@]4(C)CC[C@H]3C2(C)C)O[C@H](CO)[C@@H](O)[C@@H]1O`: the IC50 came out at 0.76 µM in the test on HL-60, 21.7 µM in the test on HT-29 and 15.4 µM in the test with PC-3.

Regarding `CC1(C)CC[C@]2(C(=O)O)CC[C@]3(C)C(=CC[C@@H]4[C@@]5(C)CC[C@H](O)C(C)(C)[C@@H]5CC[C@]43C)[C@@H]2C1` [OLEANOLIC_ACID], the IC50 in the test on HL-60, in the test with HT-29 and with PC-3 was > 30 µM in each case.

On to `CCCCCCCCCCCCCCCC(=O)N[C@H]1[C@H](O[C@H]2CC[C@]3(C)[C@H]4CC=C5[C@@H]6CC(C)(C)CC[C@]6(C(=O)O)CC[C@@]5(C)[C@]4(C)CC[C@H]3C2(C)C)O[C@H](CO)[C@@H](O)[C@@H]1O`, for which the IC50 in the test on HL-60, with HT-29 and with PC-3 was > 30 µM throughout.

In the case of `CC(=O)N[C@H]1[C@H](O[C@H]2CC[C@]3(C)[C@H]4CC=C5[C@@H]6CC(C)(C)CC[C@]6(C(=O)O)CC[C@@]5(C)[C@]4(C)CC[C@H]3C2(C)C)O[C@H](CO)[C@H](O)[C@@H]1O`, the IC50 in the test with HL-60 turned out to be 11.6 µM; in the test on HT-29, 23.3 µM; in the test on PC-3, 23.4 µM.

As to `CCCCCC(=O)N[C@H]1[C@H](O[C@H]2CC[C@]3(C)[C@H]4CC=C5[C@@H]6CC(C)(C)CC[C@]6(C(=O)O)CC[C@@]5(C)[C@]4(C)CC[C@H]3C2(C)C)O[C@H](CO)[C@@H](O)[C@@H]1O`, the IC50 with HL-60 is 5.82 µM; with HT-29 it was > 30 µM; in the test with PC-3, > 30 µM.

With `CCCCCCCCCCCCCC(=O)N[C@H]1[C@H](O[C@H]2CC[C@]3(C)[C@H]4CC=C5[C@@H]6CC(C)(C)CC[C@]6(C(=O)O)CC[C@@]5(C)[C@]4(C)CC[C@H]3C2(C)C)O[C@H](CO)[C@@H](O)[C@@H]1O`, the values for the IC50 with HL-60, with HT-29 and in the test with PC-3 were 10.7 µM, > 30 µM and > 30 µM, respectively.

`CCOC(=O)N[C@H]1[C@H](O[C@H]2CC[C@]3(C)[C@H]4CC=C5[C@@H]6CC(C)(C)CC[C@]6(C(=O)O)CC[C@@]5(C)[C@]4(C)CC[C@H]3C2(C)C)O[C@H](CO)[C@@H](O)[C@@H]1O`: the IC50 was 12.5 µM in the test on HL-60, > 30 µM in the test with HT-29 and > 30 µM with PC-3.
